Experimental findings from ChEMBL document CHEMBL4043134, “Isolation and lipolytic activity of eurycomanone and its epoxy derivative from Eurycoma longifolia” (Bioorg Med Chem, 2017) are described below.

Activity calls are given as the source filed them. The calls are words filed in the database; no cut-off is given here.

Data set [1] relates to 3T3-L1. As to the kind of experiment: Antiobesity activity in mouse 3T3L1 cells assessed as reduction in accumulation of lipid droplets up to 100 uM administered on day 4 post differentiation induction measured on day 9 by Oil Red O staining-based microscopic analysis relative to control. The data set is classed as functional, cell-based.
For data set [2], the system named is 3T3-L1. In words: Antiobesity activity in mouse 3T3L1 cells assessed as increase in glycerol release up to 100 uM after 24 hrs relative to control. The data set is classed as functional, cell-based. The essentials:
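Mouse 3T3-L1 preadipocytes were differentiated from day 0 (one day post-confluence) in 10% FBS/DMEM with 0.5 mM IBMX, 0.25 μM DEX and 5 μg/mL insulin, then switched to insulin medium, then plain medium; used on day 8. Samples were dissolved in DMSO and diluted into phenol-red-free DMEM, applied for 24 h. Medium glycerol was measured with free glycerol reagent (37 °C, 5 min, A540) relative to control; 1 μM isoproterenol positive control; mean ± SEM, n=6, Dunnett's test.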

The test system of data set [3] is 3T3-L1. As to the kind of experiment: Antiobesity activity in mouse 3T3L1 cells assessed as reduction in accumulation of lipid droplets administered on day 4 post differentiation induction measured on day 9 by Oil Red O staining-based microscopic analysis. The class given is functional, cell-based.
For data set [4], the system named is Mus musculus. As to the kind of experiment: Activation of ERK in mouse 3T3-L1 cells assessed as lipolytic activity by measuring increase in glycerol release at 25 uM administered 1 hr after ERK inhibitor addition measured after 24 hrs in presence of 20 uM ERK inhibitor PD 98059. The class given is cell-based. The essentials: (§1)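 Day-8 differentiated 3T3-L1 adipocytes were preincubated with the specified inhibitor for 1 h, then incubated with sample plus inhibitor for 24 h in phenol-red-free DMEM. Released glycerol in the medium was quantified with free glycerol reagent (37 °C, 5 min, A540) and expressed relative to control.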

For data set [5], the system named is 3T3-L1. As to the kind of experiment: Cytotoxicity against mouse 3T3L1 cells assessed as reduction in cell viability up to 100 uM after 6 to 48 hrs by CCK-8 assay. The class given is cell-based. A general note: Tetrazolium assays rely on reduction of a dye to a coloured formazan, in cell work by metabolically active cells.
The subject of data set [6] is Mus musculus. In words: Activation of PKA in mouse 3T3-L1 cells assessed as lipolytic activity by measuring increase in glycerol release at 25 uM administered 1 hr after PKA inhibitor addition measured after 24 hrs in presence of 20 uM PKA inhibitor H-89. The class given is cell-based. The essentials: as §1
For data set [7], the species on record is Mus musculus. As to the kind of experiment: Induction of PKA phosphorylation in mouse 3T3-L1 cells at 12.5 uM in presence of 20 uM H-89 by immunoblotting. The data set is classed as cell-based. On the technique in general: In western blotting, separated proteins are transferred to a membrane and probed.
The target in data set [8] is Beta-3 adrenergic receptor (Mus musculus) (UniProt P25962). In words: Activation of beta3 adrenergic receptor in mouse 3T3-L1 cells assessed as lipolytic activity by measuring increase in glycerol release at 25 uM administered 1 hr after beta3 adrenergic receptor inhibitor addition measured after 24 hrs in presence of 20 uM […] inhibitor propranolol. The class given is cell-based. The method, boiled down: as §1
Beta-3 adrenergic receptor (Mus musculus), sequence (P25962 whole entry): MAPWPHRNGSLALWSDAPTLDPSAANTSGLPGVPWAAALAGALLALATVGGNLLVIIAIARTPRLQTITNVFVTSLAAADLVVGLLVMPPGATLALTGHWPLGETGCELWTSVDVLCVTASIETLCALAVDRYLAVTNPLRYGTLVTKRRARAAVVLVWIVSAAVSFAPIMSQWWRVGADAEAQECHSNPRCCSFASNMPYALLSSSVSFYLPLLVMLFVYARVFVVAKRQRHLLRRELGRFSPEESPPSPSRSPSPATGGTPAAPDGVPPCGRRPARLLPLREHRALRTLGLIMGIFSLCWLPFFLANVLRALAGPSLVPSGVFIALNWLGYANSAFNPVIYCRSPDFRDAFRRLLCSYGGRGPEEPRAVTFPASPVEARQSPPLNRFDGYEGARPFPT

The subject of data set [9] is 3T3-L1. In words: Antiobesity activity in mouse 3T3L1 cells assessed as increase in glycerol release after 24 hrs. The data set is classed as functional, cell-based. The following applies: for EC50: 3T3-L1, 24 h. The method, boiled down:
(§2)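 3T3-L1 preadipocytes were differentiated with IBMX (0.5 mM), DEX (0.25 μM) and insulin (5 μg/mL) from day 0, then insulin alone, then plain 10% FBS/DMEM. On day 8 they were exposed to sample (DMSO stock diluted in phenol-red-free DMEM) for 24 h. Medium was mixed with free glycerol reagent (37 °C, 5 min) and read at A540, relative to control. Mean ± SEM, n=6.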

Data set [10] has as its system 3T3-L1. As to the kind of experiment: Antiobesity activity in mouse 3T3L1 cells assessed as glycerol release at 1 uM after 24 hrs relative to control. The data set is classed as functional. The essentials: as §2

`CC1=CC(=O)[C@@H](O)[C@]2(C)C3[C@]4(O)OC[C@@]35[C@@H](C[C@@H]12)OC(=O)[C@H](O)[C@@]5(O)[C@@](O)(CO)[C@H]4O` (some centres undefined): the result with 3T3-L1 [1] and in the data set with 3T3-L1 [2] was inactive.

As a reminder, the EC50 is the concentration that produces a half-maximal response. For the compound `CC1=CC(=O)[C@@H](O)[C@]2(C)C3[C@]4(O)OC[C@@]35[C@@H](C[C@@H]12)OC(=O)[C@H](O)[C@@]5(O)[C@@]1(CO1)[C@H]4O` (some centres undefined), the results for the Activity result in the data set with 3T3-L1 [3], with 3T3-L1 [5] and in the data set on 3T3-L1 [9] were “Dose-dependent effect”, “Non-Toxic” and “Dose-dependent effect”, respectively. Also, the outcome (in the data set with Mus musculus [4]; in [8]) was inactive. Further, the result in the data set on Mus musculus [6] and in the data set listed under Mus musculus [7] was Active. Further, in the data set with 3T3-L1 [9], the EC50 was found to be 8.6 µM.

`C=C1[C@@H](O)[C@@]2(O)OC[C@]34C2[C@@]2(C)[C@H](O)C(=O)C=C(C)[C@@H]2C[C@H]3OC(=O)[C@H](O)[C@@]14O` (some centres undefined): the Activity result is “Dose-dependent effect” in the data set on 3T3-L1 [3], “Non-Toxic” with 3T3-L1 [5] and “Dose-dependent effect” in the data set with 3T3-L1 [9]. In addition, the outcome (with Mus musculus [4]; in [8]) was inactive. Further, the result in the data set with Mus musculus [6] and in the data set filed under Mus musculus [7] was Active. For the same compound, the concentration for a half-maximal effect (EC50) in the data set with 3T3-L1 [9] stood at 14.6 µM.

In the case of `CC(C)NCC(O)c1ccc(O)c(O)c1` (centres undefined) [ISOPROTERENOL], the Activity in the data set on 3T3-L1 [10] was 322%.
